Data set [1] addresses Fibroblast growth factor receptor 3 (Homo sapiens, UniProt P22607). Nature of the data set: Inhibition of His-tagged cytoplasmic recombinant human FGFR3 (399 to 806 residues) expressed in baculovirus expression system using Tyr 4 peptide as substrate incubated for 1 hr by FRET-based Z'-Lyte assay.
Data set [2] relates to MDA-MB-453. The data set can be described thus: Antiproliferative activity against human MDA-MB-453 cells harboring FGFR4 Y367C mutant after 72 hrs by CCK8 assay. Particulars: MDA-MB-453, 72 h; call rule not given here. In general terms: Tetrazolium dyes change colour on reduction, which living cells bring about.
In a further data set the test system is MCF7. The data set can be described thus: Antiproliferative activity against human MCF7 cells expressing low levels of FGFR4 after 72 hrs by CCK8 assay. As to conditions: MCF7, 72 h.
In the next data set the test system is MDA-MB-231. The data set can be described thus: Antiproliferative activity against human MDA-MB-231 cells expressing low levels of FGFR4 after 72 hrs by CCK8 assay. Particulars: MDA-MB-231, 72 h.
Data set [3] addresses Fibroblast growth factor receptor 2 (Homo sapiens, UniProt P21802). Nature of the data set: Inhibition of His-tagged cytoplasmic recombinant human FGFR2 (403 to 822 residues) expressed in baculovirus expression system using Tyr 4 peptide as substrate incubated for 1 hr by FRET-based Z'-Lyte assay.
Data set [4] concerns the target Fibroblast growth factor receptor 1 (Homo sapiens, UniProt P11362). The data set can be described thus: Inhibition of His-tagged cytoplasmic recombinant human FGFR1 (308 to 731 residues) expressed in baculovirus expression system using Tyr 4 peptide as substrate incubated for 1 hr by FRET-based Z'-Lyte assay.
Data set [5] addresses T1, Fibroblast growth factor receptor 4 (Homo sapiens, UniProt P22455). Nature of the data set: Inhibition of His-tagged cytoplasmic recombinant human FGFR4 ([…] residues) expressed in baculovirus expression system using Tyr 4 peptide as substrate incubated for 1 hr by FRET-based Z'-Lyte assay.
Target sequence in this assay (P22455 whole entry): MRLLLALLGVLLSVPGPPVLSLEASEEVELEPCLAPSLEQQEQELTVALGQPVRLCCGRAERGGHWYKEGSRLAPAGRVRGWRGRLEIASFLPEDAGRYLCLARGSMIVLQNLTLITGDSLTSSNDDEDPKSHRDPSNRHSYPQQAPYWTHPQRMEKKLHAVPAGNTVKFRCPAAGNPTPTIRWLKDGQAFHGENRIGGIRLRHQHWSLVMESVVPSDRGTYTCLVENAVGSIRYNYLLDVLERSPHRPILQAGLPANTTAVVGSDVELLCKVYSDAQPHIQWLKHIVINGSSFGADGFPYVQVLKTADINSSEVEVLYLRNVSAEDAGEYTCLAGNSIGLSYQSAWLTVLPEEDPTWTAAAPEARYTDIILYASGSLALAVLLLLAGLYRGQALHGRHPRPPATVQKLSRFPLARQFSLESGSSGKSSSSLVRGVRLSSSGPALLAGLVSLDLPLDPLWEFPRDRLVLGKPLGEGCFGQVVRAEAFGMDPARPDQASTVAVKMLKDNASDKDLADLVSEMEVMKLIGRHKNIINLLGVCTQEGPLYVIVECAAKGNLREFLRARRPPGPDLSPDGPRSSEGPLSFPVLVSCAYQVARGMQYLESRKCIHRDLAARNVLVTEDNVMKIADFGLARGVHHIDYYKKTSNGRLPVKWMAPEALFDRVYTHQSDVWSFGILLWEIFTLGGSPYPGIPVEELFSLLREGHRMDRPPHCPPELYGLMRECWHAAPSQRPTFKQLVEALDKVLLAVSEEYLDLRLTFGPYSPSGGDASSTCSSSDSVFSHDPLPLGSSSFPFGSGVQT
Data set [6] has as its system MDA-MB-453. Nature of the data set: Effect on total FRS2 levels in human MDA-MB-453 cells at 3 to 300 nM after 4 hrs by Western blot method. The class given is ADME, cell-based. Particulars: mda-mb-453, 4 h, 0.3 µM. In short, it runs like this: (§1)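 MDA-MB-453 cells (FGFR4 Y367C) were treated with or without compound for 4 h at the indicated concentrations. Cells were then harvested, and total and phosphorylated FGFR4, FRS2, ERK1/2 and Akt were read by Western blot.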
(In general: Immunoblotting shows a protein as a band on a membrane.)

Data set [7] deals with MDA-MB-453. Nature of the data set: Effect on total ERK1/2 levels in human MDA-MB-453 cells at 3 to 300 nM after 4 hrs by Western blot method. The class given is ADME, cell-based. Particulars: mda-mb-453, 4 h, 0.3 µM. In outline:
as §1

Data set [8] deals with G protein-coupled receptor kinase 4 (Homo sapiens) (UniProt P32298). The data set can be described thus: Inhibition of human GRK4 at 1 uM after 1 hr by KINOMEscan assay relative to control. In short, it runs like this:
(§2)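 Kinome-wide competition binding screen across 468 kinases, with compound at 1.0 µM.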

The target of data set [9] is T1, Fibroblast growth factor receptor 4. Nature of the data set: Binding affinity to ATP binding site of human FGFR4 after 1 hr by qPCR method. In short, it runs like this: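 The Kd for FGFR4 was measured in an active-site-dependent competition binding assay against the ATP-binding site.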
Target sequence in this assay (P22455 whole entry): as above
(In qPCR the cycle at which signal appears reflects the starting amount.)

In data set [10] the test system is MDA-MB-453. The data set can be described thus: Induction of apoptosis in human MDA-MB-453 cells after 48 hrs by annexin V/[…] staining-based flow cytometric method. The class given is functional, cell-based.
Data set [11] has as its target T1, Fibroblast growth factor receptor 4. Particulars: 1 uM.
The target in data set [12] is SRSF protein kinase 3 (Homo sapiens) (UniProt Q9UPE1). Nature of the data set: Inhibition of human SRSF protein kinase 3 at 1 uM after 1 hr by KINOMEscan assay relative to control. In short, it runs like this:
as §2

The test system of data set [13] is MDA-MB-453. The data set can be described thus: Effect on total AKT levels in human MDA-MB-453 cells at 3 to 300 nM after 4 hrs by Western blot method. The class given is ADME, cell-based. Particulars: mda-mb-453, 4 h, 0.3 µM. In outline:
as §1

Data set [14] deals with Calcium/calmodulin-dependent protein kinase type 1D (Homo sapiens) (UniProt Q8IU85). Nature of the data set: Inhibition of human CAMK1D at 1 uM after 1 hr by KINOMEscan assay relative to control. In outline:
as §2

Chain of Fibroblast growth factor receptor 3 (P22607 whole entry, the tested form may be a part): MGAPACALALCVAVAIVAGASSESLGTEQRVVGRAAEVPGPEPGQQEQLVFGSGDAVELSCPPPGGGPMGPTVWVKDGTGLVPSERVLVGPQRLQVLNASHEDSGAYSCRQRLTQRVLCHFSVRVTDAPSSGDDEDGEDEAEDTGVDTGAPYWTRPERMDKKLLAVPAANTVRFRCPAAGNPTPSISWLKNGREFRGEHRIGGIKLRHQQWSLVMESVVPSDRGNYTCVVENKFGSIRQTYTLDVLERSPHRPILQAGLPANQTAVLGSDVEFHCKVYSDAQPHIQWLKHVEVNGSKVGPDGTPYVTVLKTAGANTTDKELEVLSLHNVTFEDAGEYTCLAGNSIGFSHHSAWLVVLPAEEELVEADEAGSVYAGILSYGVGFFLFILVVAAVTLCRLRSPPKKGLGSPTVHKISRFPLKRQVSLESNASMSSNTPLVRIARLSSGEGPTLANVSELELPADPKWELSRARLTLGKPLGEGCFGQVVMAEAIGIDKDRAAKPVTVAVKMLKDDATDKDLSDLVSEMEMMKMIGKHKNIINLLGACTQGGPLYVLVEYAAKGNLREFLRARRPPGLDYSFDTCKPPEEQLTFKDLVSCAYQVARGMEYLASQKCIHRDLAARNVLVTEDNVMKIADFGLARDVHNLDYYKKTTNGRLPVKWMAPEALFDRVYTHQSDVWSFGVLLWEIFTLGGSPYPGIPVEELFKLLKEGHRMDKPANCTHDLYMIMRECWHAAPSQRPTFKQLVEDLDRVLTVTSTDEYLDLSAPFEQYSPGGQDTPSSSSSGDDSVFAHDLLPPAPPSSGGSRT
Chain of Fibroblast growth factor receptor 2 (P21802 whole entry, the tested form may be a part): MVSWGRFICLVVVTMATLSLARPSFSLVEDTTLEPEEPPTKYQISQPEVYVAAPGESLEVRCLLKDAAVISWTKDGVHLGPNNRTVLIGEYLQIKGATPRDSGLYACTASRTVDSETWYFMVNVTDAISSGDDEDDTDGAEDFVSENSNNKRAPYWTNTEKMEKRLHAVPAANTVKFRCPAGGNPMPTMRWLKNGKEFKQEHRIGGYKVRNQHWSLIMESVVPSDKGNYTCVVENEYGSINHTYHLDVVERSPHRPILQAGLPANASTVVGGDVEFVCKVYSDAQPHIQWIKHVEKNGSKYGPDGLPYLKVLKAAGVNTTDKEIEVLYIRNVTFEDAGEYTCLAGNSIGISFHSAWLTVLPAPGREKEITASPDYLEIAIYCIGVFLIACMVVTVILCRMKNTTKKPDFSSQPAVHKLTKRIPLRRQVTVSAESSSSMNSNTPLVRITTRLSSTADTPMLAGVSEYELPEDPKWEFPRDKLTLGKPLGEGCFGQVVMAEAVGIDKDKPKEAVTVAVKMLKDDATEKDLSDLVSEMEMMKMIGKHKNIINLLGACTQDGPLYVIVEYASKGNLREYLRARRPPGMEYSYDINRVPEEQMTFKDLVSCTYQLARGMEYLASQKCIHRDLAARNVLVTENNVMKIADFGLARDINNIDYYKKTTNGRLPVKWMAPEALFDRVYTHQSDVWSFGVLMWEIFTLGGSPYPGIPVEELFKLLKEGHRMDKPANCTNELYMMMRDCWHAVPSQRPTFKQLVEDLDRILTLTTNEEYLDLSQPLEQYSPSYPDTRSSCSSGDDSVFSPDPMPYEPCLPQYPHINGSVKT
Chain of Fibroblast growth factor receptor 1 (P11362 whole entry, the tested form may be a part): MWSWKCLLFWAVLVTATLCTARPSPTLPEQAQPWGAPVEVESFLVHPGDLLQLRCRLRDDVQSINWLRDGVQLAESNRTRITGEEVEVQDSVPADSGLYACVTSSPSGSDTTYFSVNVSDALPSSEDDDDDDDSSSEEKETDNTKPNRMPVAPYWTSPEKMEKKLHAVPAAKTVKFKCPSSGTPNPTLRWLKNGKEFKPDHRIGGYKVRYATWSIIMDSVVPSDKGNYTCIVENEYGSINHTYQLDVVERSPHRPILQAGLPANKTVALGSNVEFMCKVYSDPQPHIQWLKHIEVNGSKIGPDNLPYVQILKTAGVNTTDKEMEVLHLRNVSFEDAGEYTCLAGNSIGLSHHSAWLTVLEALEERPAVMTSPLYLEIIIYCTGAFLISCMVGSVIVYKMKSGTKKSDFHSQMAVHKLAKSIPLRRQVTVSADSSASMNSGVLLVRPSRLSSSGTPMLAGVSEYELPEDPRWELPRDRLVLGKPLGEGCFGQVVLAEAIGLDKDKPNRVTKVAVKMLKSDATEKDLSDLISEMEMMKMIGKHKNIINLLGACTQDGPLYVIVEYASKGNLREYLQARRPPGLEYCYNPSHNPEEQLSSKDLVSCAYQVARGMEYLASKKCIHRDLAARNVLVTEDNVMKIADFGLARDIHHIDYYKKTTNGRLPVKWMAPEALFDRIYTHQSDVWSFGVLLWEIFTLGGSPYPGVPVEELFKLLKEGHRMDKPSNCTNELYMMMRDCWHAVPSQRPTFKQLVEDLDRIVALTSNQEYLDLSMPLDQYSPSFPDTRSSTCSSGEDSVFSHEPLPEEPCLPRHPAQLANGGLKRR
Chain of SRSF protein kinase 3 (Homo sapiens) (Q9UPE1 whole entry): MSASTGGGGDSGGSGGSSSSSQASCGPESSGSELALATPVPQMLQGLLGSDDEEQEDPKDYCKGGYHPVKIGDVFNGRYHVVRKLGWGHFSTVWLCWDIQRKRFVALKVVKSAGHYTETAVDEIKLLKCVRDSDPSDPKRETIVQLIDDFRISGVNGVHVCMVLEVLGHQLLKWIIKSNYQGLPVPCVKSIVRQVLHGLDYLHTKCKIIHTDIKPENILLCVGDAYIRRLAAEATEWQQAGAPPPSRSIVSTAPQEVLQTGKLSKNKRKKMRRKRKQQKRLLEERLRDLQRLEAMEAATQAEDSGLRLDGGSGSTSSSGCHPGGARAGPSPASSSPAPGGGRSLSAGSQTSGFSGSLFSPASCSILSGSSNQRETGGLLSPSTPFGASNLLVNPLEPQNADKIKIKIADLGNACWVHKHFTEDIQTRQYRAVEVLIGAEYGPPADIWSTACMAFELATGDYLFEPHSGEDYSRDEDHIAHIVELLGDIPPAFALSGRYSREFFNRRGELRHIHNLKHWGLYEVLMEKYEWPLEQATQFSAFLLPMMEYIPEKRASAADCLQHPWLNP
Chain of G protein-coupled receptor kinase 4 (Homo sapiens) (P32298 whole entry, looked up): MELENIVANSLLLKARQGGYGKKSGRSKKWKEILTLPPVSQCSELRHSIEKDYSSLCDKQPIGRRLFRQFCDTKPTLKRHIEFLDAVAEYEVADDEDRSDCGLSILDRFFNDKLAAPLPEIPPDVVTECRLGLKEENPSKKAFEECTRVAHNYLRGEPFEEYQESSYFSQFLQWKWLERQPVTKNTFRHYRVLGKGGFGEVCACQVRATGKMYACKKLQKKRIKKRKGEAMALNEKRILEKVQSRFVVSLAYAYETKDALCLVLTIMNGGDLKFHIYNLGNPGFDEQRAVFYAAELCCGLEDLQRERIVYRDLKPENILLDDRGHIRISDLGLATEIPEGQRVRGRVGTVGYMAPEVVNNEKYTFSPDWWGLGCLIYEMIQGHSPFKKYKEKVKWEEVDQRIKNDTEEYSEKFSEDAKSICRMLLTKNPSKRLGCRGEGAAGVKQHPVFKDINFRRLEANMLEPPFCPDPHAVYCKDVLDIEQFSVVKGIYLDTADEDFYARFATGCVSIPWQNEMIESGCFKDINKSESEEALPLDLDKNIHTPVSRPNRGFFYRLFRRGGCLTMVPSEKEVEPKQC
Chain of Calcium/calmodulin-dependent protein kinase type 1D (Homo sapiens) (Q8IU85 whole entry, looked up): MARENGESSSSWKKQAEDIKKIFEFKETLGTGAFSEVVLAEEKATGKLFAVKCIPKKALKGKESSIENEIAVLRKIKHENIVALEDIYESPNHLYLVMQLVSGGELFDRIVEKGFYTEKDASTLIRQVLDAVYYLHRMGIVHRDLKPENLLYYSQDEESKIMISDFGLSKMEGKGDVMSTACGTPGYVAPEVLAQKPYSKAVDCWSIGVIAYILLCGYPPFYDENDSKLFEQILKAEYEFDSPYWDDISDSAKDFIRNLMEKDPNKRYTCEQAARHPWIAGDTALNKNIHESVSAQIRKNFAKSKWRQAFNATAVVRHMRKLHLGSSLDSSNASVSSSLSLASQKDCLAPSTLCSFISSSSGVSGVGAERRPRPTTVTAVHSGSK

A word on the IC50: it is the point on the concentration scale where inhibition reaches its midpoint. With `C=CC(=O)Nc1cccc(OC)c1Nc1ncc(OCc2c(Cl)c(OC)cc(OC)c2Cl)cn1`, the IC50 is more than 10 µM in [1]; 0.21 µM with MDA-MB-453 [2]; 1.18 µM with MCF7; 2.14 µM in the data set on MDA-MB-231; more than 10 µM in data set [3].

In the case of `C=CC(=O)Nc1ccc(C)cc1Nc1ncc(OCc2c(Cl)c(OC)cc(OC)c2Cl)cn1`, the concentration for half-maximal inhibition (IC50) in [1] and in data set [3] was more than 10 µM in each case.

`C=CC(=O)Nc1cccc(Cl)c1Nc1ncc(OCc2cccc(OC)c2Cl)cn1`: the IC50 in [1] and in [3] was more than 10 µM each time.

As for `C=CC(=O)Nc1cccc(CC)c1Nc1ncc(OCc2c(Cl)c(OC)cc(OC)c2Cl)cn1`, the IC50 in [1] and in [3] was more than 10 µM in each case.

On to `C=CC(=O)Nc1cccc(Cl)c1Nc1ncc(OCc2ccccc2Cl)cn1`, for which the IC50 in [1], in data set [3] and in [4] was more than 10 µM in each case.

For the compound `C=CC(=O)Nc1cccc(Cl)c1Nc1ncc(OC(C)c2c(Cl)c(OC)cc(OC)c2Cl)cn1` (stereo not given), the IC50 in data set [1] and in data set [3] was more than 10 µM each time.

As to `C=CC(=O)Nc1cc(Cl)cc(Cl)c1Nc1ncc(OCc2c(Cl)c(OC)cc(OC)c2Cl)cn1`, the IC50 in data set [1] was more than 10 µM; with MDA-MB-453 [2], 0.87 µM; in the data set with MCF7, more than 10 µM; with MDA-MB-231 it was more than 10 µM; in data set [3] it was more than 10 µM.

Regarding `C=CC(=O)Nc1cccc(OC(C)C)c1Nc1ncc(OCc2c(Cl)c(OC)cc(OC)c2Cl)cn1`, the concentration for half-maximal inhibition (IC50) in [1], in [3] and in [4] was more than 10 µM each time.

With `C=CC(=O)Nc1ccccc1Nc1ncc(OCc2c(Cl)c(OC)cc(OC)c2Cl)cn1`, the half-inhibitory concentration (IC50) in [1] is 1.2 µM; in [3], 0.312 µM.

For the compound `C=CC(=O)Nc1cccc(Cl)c1Nc1ncc(OCc2cc(OC)ccc2Cl)cn1`, the IC50 in data set [1] and in [3] was more than 10 µM each time.

Take `C=CC(=O)Nc1cccc(Cl)c1Nc1ncc(OCc2cc(OC)cc(OC)c2)cn1`: the IC50 in data set [1] and in [3] was more than 10 µM in each case.

`C=CC(=O)Nc1cccc(Cl)c1Nc1ncc(OCc2c(Cl)c(OC)cc(OC)c2Cl)cn1`: the IC50 was more than 10 µM in data set [1]; 0.65 µM in the data set on MDA-MB-453 [2]; more than 10 µM in the data set with MCF7; more than 10 µM in the data set with MDA-MB-231; more than 10 µM in [3].

`C=CC(=O)Nc1cccc(OCC)c1Nc1ncc(OCc2c(Cl)c(OC)cc(OC)c2Cl)cn1`: the IC50 in [1], in [3] and in data set [4] was more than 10 µM throughout.

On to `C=CC(=O)Nc1cccc(C)c1Nc1ncc(OCc2c(Cl)c(OC)cc(OC)c2Cl)cn1`, for which the IC50 was 0.22 µM in the data set on MDA-MB-453 [2], more than 10 µM in the data set with MCF7 and more than 10 µM in the data set with MDA-MB-231.

For `C=CC(=O)Nc1cccc(F)c1Nc1ncc(OCc2c(Cl)c(OC)cc(OC)c2Cl)cn1`, the IC50 in data set [1] is 4.3 µM; in data set [3] it was 0.397 µM.

As for `C=CC(=O)Nc1cccc(C)c1Nc1ncc2cc(-c3c(Cl)c(OC)cc(OC)c3Cl)ccc2n1`, the IC50 in data set [1] was determined as 0.244 µM; in the data set on MDA-MB-453 [2], 0.32 µM; in the data set on MCF7, 2.34 µM; with MDA-MB-231, 3.76 µM; in data set [4] it was 0.24 µM.

With `C=CC(=O)Nc1cccc(Cl)c1Nc1ncc(OCc2c(Cl)cccc2Cl)cn1`, the IC50 in [1], in data set [3] and in data set [4] was more than 10 µM each time.

As to `C=CC(=O)Nc1cccc(C(F)(F)F)c1Nc1ncc(OCc2c(Cl)c(OC)cc(OC)c2Cl)cn1`, the IC50 in data set [1], in data set [3] and in data set [4] was more than 10 µM in each case.

For the compound `C=CC(=O)Nc1cc(C)ccc1Nc1ncc(OCc2c(Cl)c(OC)cc(OC)c2Cl)cn1`, the concentration for half-maximal inhibition (IC50) in data set [1] and in [3] was more than 10 µM throughout.

With `C=CC(=O)Nc1cccc(C)c1Nc1ncc(NCc2c(Cl)c(OC)cc(OC)c2Cl)cn1`, the IC50 in [1] and in data set [3] was more than 10 µM each time.

Take `C=CC(=O)Nc1cccc(Cl)c1Nc1ncc(OCc2cc(OC)cc(OC)c2Cl)cn1`: the IC50 in data set [1] and in data set [3] was more than 10 µM each time.

Regarding `C=CC(=O)Nc1cccc(Cl)c1Nc1ncc(OCc2cccc(OC)c2)cn1`, the IC50 in data set [1], in [3] and in data set [4] was more than 10 µM in each case.

For `C=CC(=O)Nc1cccc(Cl)c1Nc1ncc(OCc2c(Cl)ccc(OC)c2Cl)cn1`, the IC50 in data set [1] and in data set [3] was more than 10 µM in each case.

Regarding `C=CC(=O)Nc1cc(C(F)(F)F)cc(Cl)c1Nc1ncc(OCc2c(Cl)c(OC)cc(OC)c2Cl)cn1`, the 50% inhibitory concentration (IC50) in data set [1], in data set [3] and in data set [4] was more than 10 µM each time.

`C=CC(=O)Nc1c(C)cccc1Nc1ncc(OCc2c(Cl)c(OC)cc(OC)c2Cl)cn1`: the IC50 in data set [1], in [3] and in data set [5] was more than 10 µM in each case.

With `CCC(=O)Nc1cccc(Cl)c1Nc1ncc(OCc2c(Cl)c(OC)cc(OC)c2Cl)cn1`, the half-maximal inhibitory concentration (IC50) in data set [1], in data set [3] and in data set [5] was more than 10 µM each time.

Usually inhibition stands for the relative decrease from the control value, in per cent. In general, Kd refers to the concentration at which binding is half-saturated. High values mean lower affinity, low ones higher affinity. As for `C=CC(=O)Nc1cc(F)cc(Cl)c1Nc1ncc(OCc2c(Cl)c(OC)cc(OC)c2Cl)cn1`, the Activity entry is “Non-Toxic” with MDA-MB-453 [6], “Non-Toxic” in the data set on MDA-MB-453 [7], “Dose-dependent effect” with MDA-MB-453 [10] and “Non-Toxic” in the data set with MDA-MB-453 [13]. The inhibition in data set [8] was found to be 92.8%; in [11], 99.5%; in [12], 88%; in data set [14], 94.7%. In [9], this compound displayed a Kd of 0.0033 µM. Moreover, the IC50 in [1] was more than 10 µM; with MDA-MB-453 [2], 0.38 µM; in the data set on MCF7 it was more than 10 µM; in the data set on MDA-MB-231, more than 10 µM; in data set [3] it was more than 10 µM; in [5], 0.0026 µM. For the same compound, the concentration for half-maximal inhibition (IC50) in [4] was more than 10 µM.

For the origin of these results see ChEMBL document CHEMBL3997853, “2-Aminopyrimidine Derivatives as New Selective Fibroblast Growth Factor Receptor 4 (FGFR4) Inhibitors” (ACS Med Chem Lett, 2017).
